Assay results published in ChEMBL document CHEMBL4732162, “Design, synthesis and evaluation of novel ErbB/HDAC multitargeted inhibitors with selectivity in EGFR mutant cell lines” (Eur J Med Chem, 2021).
The source made the active and inactive calls. The rule behind the calls is not given here.

Assays:
[1] = biological target: T1, Epidermal growth factor receptor (Homo sapiens, UniProt P00533); assay: Inhibition of EGFR in human NCI-H1975 cells assessed as reduction in EGFR phosphorylation at Tyr-1068 residues at 1 uM after 48 hrs by Western blot analysis; assay type: cell-based
T1 sequence (P00533 whole entry): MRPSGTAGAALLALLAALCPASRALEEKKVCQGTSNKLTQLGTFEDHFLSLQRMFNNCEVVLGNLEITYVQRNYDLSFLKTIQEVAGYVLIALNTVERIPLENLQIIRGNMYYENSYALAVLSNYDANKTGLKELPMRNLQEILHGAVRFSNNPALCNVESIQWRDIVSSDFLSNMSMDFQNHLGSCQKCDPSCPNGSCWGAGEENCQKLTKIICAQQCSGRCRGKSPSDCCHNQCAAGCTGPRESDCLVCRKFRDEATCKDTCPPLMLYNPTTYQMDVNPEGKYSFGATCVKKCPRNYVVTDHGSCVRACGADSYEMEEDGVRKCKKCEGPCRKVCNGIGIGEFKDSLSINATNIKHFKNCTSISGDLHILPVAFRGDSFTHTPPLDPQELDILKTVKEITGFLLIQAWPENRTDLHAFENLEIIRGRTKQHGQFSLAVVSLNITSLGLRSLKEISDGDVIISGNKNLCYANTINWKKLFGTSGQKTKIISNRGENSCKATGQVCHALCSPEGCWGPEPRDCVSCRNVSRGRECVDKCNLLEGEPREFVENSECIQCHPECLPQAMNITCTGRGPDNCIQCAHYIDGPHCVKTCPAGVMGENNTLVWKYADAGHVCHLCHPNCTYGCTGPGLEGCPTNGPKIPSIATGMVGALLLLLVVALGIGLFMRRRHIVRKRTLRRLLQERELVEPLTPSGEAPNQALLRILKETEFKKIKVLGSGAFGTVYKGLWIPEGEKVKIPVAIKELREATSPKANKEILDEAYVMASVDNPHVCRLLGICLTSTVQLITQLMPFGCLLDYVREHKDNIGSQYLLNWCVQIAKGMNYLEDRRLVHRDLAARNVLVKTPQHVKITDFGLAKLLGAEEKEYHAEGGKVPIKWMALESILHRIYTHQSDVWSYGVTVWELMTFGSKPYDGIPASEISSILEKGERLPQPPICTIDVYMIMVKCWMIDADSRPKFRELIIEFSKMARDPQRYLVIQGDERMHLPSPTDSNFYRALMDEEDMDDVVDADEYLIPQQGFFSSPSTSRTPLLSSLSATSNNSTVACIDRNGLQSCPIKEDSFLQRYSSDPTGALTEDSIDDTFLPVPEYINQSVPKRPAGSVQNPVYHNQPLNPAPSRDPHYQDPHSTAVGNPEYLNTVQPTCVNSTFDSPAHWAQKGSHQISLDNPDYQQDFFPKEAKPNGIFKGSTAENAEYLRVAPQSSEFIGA
Summary of the method: (§1)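 Cells were treated with compound for 48 h and lysed on ice for 30 min in RIPA buffer with protease and phosphatase inhibitors. Lysates were cleared at 14000 g, 4 °C, and protein quantified by BCA. Samples were boiled in loading buffer, run on 10–12% SDS-PAGE and transferred to PVDF. Membranes were blocked 2 h, incubated in primary antibody overnight at 4 °C, then in secondary antibody 2 h at room temperature.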

[2] = biological target: T1, Epidermal growth factor receptor; assay: Inhibition of EGFR in human NCI-H1975 cells assessed as reduction in EGFR phosphorylation at Tyr-1173 residues at 1 uM after 48 hrs by Western blot analysis; assay type: cell-based; summary of the method: as §1
[3] = test system: SK-BR-3; assay: Antiproliferation activity against human SK-BR-3 cells incubated for 72 hrs by MTT assay; assay type: functional, cell-based; conditions: SK-BR-3, 72 h
Summary of the method: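 MTT assay. About 0.5–1 × 10⁴ cells/well were pre-incubated 12 h at 37 °C in 5% CO₂, then exposed to a concentration series of compound for 72 h. Formazan was dissolved in DMSO and absorbance read at 490 nm. Three wells per condition, three independent experiments. IC50 is the mean ± SD from the dose-response curves.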

[4] = test system: NCI-H1975; assay: Antiproliferative activity against human NCI-H1975 cells incubated for 72 hrs by MTT assay; assay type: functional, cell-based; conditions: NCI-H1975, 72 h
[5] = biological target: Histone deacetylase 1 (Homo sapiens, UniProt Q13547); assay: Inhibition of HDAC1 (unknown origin)
Chain of Histone deacetylase 1 (Q13547 whole entry): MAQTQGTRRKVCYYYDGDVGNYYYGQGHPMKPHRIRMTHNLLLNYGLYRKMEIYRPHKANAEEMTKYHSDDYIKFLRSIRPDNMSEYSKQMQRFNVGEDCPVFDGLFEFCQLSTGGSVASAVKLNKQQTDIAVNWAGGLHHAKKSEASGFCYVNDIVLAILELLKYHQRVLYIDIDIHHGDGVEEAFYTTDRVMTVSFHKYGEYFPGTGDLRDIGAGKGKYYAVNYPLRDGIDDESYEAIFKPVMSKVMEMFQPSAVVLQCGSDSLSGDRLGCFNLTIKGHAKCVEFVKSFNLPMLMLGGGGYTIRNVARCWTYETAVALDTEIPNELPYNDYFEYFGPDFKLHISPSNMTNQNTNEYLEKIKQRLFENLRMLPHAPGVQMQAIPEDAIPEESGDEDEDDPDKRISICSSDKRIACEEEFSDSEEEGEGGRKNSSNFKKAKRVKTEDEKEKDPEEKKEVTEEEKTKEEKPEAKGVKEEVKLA

[6] = test system: FHC; assay: Cytotoxicity against human FHC cells assessed as reduction of cell viability incubated for 72 hrs by MTT assay; assay type: ADME, cell-based
[7] = test system: A549; assay: Antiproliferative activity against human A549 cells incubated for 72 hrs by MTT assay; assay type: functional, cell-based; conditions: A549, 72 h
[8] = test system: A-431; assay: Antiproliferative activity against human A431 cells incubated for 72 hrs by MTT assay; assay type: functional, cell-based; conditions: A-431, 72 h
[9] = test system: L02; assay: cytotoxicity against human HL-7702 cells assessed as reduction of cell viability incubated for 72 hrs by MTT assay; assay type: ADME, cell-based; conditions: L02, 72 h
[10] = test system: NCI-H838; assay: Antiproliferation activity against human NCI-H838 cells incubated for 72 hrs by MTT assay; assay type: functional, cell-based; conditions: NCI-H838, 72 h
[11] = biological target: Receptor tyrosine-protein kinase erbB-2 (Homo sapiens, UniProt P04626); assay: Inhibition of HER2 (unknown origin) by mobility shift assay
Summary of the method: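 In vitro kinase activity was measured by mobility shift assay, run by a contract provider.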

[12] = biological target: T1, Epidermal growth factor receptor; assay: Inhibition of EGFR (unknown origin) by mobility shift assay
[13] = biological target: Epidermal growth factor receptor (Homo sapiens, UniProt P00533, L858R/T790M); assay: Inhibition of EGFR L858R/T790M (unknown origin) by mobility shift assay
Chain of Epidermal growth factor receptor (Homo sapiens, UniProt P00533, L858R/T790M) (P00533 25-1210 T790M/L858R limits assumed): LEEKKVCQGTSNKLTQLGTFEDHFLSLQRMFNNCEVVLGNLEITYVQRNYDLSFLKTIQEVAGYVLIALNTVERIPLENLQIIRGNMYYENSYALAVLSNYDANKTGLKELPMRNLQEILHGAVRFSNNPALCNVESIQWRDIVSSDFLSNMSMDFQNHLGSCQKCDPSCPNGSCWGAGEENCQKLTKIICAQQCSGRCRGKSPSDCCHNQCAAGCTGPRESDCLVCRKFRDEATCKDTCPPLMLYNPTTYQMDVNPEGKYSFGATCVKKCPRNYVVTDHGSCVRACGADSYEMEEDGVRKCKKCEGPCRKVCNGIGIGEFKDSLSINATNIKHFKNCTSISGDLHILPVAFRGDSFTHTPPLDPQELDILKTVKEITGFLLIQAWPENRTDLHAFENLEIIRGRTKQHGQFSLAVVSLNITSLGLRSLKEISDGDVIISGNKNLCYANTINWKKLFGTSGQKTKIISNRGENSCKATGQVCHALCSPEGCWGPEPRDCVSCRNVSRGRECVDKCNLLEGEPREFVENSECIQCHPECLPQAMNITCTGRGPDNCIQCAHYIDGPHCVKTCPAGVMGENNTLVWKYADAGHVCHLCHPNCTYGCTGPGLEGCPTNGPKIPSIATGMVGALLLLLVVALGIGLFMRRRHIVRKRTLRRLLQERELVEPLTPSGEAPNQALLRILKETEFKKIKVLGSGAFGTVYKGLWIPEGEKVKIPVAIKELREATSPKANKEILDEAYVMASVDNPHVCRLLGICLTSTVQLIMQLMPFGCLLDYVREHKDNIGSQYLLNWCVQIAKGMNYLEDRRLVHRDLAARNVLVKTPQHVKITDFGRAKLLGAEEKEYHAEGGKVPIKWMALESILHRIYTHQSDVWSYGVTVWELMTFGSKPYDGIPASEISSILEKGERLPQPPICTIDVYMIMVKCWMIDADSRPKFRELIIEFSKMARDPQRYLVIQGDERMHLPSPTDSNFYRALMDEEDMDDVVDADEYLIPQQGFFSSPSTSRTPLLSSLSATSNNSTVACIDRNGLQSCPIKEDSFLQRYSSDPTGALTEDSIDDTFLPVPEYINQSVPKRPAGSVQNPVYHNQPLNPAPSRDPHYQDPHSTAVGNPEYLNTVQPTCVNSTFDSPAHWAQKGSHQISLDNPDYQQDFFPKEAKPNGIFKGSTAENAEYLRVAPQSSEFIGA

[14] = biological target: Epidermal growth factor receptor (Homo sapiens, UniProt P00533, L858R); assay: Inhibition of EGFR L858R (unknown origin) by mobility shift assay
Chain of Epidermal growth factor receptor (Homo sapiens, UniProt P00533, L858R) (P00533 25-1210 L858R limits assumed): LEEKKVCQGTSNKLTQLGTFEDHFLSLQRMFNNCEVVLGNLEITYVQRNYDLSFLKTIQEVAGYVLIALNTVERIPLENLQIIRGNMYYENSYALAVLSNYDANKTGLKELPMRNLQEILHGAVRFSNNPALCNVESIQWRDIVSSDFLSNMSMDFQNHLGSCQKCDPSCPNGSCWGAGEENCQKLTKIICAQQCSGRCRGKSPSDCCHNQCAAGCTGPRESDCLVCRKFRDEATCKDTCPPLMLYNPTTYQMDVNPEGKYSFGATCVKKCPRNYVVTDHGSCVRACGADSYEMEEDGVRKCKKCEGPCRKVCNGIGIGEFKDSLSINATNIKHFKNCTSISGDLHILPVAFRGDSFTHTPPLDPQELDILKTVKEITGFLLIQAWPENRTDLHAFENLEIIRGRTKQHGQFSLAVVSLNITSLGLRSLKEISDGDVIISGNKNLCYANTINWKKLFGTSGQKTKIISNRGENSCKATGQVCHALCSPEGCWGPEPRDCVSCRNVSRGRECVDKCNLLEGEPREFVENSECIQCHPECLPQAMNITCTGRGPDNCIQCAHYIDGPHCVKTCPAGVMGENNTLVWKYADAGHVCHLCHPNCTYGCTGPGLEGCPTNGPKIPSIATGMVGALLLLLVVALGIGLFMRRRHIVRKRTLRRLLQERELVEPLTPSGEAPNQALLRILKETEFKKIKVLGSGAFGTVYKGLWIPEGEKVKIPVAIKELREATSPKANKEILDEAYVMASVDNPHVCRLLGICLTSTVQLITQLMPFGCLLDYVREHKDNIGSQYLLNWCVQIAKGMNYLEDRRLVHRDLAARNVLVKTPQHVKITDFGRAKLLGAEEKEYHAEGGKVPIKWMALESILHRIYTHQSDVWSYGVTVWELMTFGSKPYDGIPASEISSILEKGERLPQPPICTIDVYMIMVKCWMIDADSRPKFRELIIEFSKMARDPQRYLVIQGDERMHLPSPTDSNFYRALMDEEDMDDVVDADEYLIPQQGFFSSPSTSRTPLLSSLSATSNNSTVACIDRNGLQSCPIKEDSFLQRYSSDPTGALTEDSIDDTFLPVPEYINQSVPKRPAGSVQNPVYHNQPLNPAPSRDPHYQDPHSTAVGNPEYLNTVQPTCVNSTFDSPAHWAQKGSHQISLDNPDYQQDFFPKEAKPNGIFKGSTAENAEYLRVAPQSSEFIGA

[15] = biological target: Histone deacetylase (Homo sapiens) (UniProt Q13547+O15379+Q9UBN7+Q92769+Q9UQL6+Q8WUI4+Q9BY41+Q96DB2+P56524+Q9UKV0+Q969S8); assay: Inhibition of HDAC in human NCI-H1975 cells assessed as increase in histone H3 acetylation at 2.5 uM after 1 to 12 hrs by Western blot analysis; assay type: cell-based; conditions: time lower 1.0 hrs, time upper […]

| inhibition [1] | inhibition [2] | IC50 [3] [µM] | IC50 [4] [µM] | IC50 [5] [nM] | IC50 [7] [µM] | IC50 [8] [µM] | IC50 [10] [µM] | IC50 [11] [nM] | IC50 [12] [nM] | IC50 [13] [nM] | IC50 [14] [nM] | inhibition [15] | Structure (SMILES) | IC50 [6] [µM] | IC50 [9] [µM] |
| --- | --- | --- | --- | --- | --- | --- | --- | --- | --- | --- | --- | --- | --- | --- | --- |
| inactive | inactive | 2.13 | – | – | – | – | – | – | – | – | – | – | O=C(CCCCCCC(=O)Nc1ccccc1)NO [VORINOSTAT] | – | – |
| – | – | > 50 | 2.8 | 34 | > 50 | 16.9 | > 50 | 8 | – | – | – | – | C=CC(=O)Nc1cc2c(Nc3cccc(Cl)c3F)ncnc2cc1OCc1cn(CCCC(=O)NO)nn1 | > 25 | > 25 |
| – | – | > 50 | 4.45 | 93 | > 50 | 22.1 | > 50 | 5.4 | 0.33 | 2.3 | 1.1 | – | C=CC(=O)Nc1cc2c(Nc3ccc(F)c(Cl)c3)ncnc2cc1OCc1cn(CCC(=O)NO)nn1 | > 25 | > 25 |
| – | – | – | – | – | – | – | – | – | – | – | – | Active | COc1cc2ncnc(Nc3ccc(F)c(Cl)c3)c2cc1OCCCN1CCOCC1 | – | – |
| – | – | > 50 | 6.61 | 44 | > 50 | 15 | > 50 | 13 | 0.34 | 8.3 | 1.1 | – | C=CC(=O)Nc1cc2c(Nc3cccc(Cl)c3F)ncnc2cc1OCc1cn(CCC(=O)NO)nn1 | > 25 | > 25 |
| – | – | 20 | 2.5 | 292 | > 50 | 15 | > 50 | 7.3 | 0.35 | 1.8 | 0.88 | – | C=CC(=O)Nc1cc2c(Nc3ccc(F)c(Cl)c3)ncnc2cc1OCc1cn(CCCCC(=O)NO)nn1 | > 25 | > 25 |
| – | – | > 50 | 4.18 | 132 | > 50 | 15.6 | > 50 | 16 | 0.44 | 17 | 1.2 | – | C=CC(=O)Nc1cc2c(Nc3cccc(Cl)c3F)ncnc2cc1OCc1cn(CCCCC(=O)NO)nn1 | > 25 | > 25 |
| – | – | 16 | 14.5 | > 1000 | > 50 | 18.8 | > 50 | 3.8 | 1.5 | 14 | 2.6 | – | C=CC(=O)Nc1cc2c(Nc3ccc(OCc4cccc(F)c4)c(Cl)c3)ncnc2cc1OCc1cn(CCCCC(=O)NO)nn1 | > 25 | > 25 |
| – | – | 20.2 | 12 | > 1000 | > 50 | 19.9 | > 50 | 3.7 | 1.8 | 15 | 2.9 | – | C=CC(=O)Nc1cc2c(Nc3ccc(OCc4cccc(F)c4)c(Cl)c3)ncnc2cc1OCc1cn(CCCC(=O)NO)nn1 | > 25 | > 25 |
| – | – | 24.8 | 21 | > 1000 | > 50 | 16.3 | > 50 | 3.7 | 1.1 | 16 | 2.2 | – | C=CC(=O)Nc1cc2c(Nc3ccc(OCc4cccc(F)c4)c(Cl)c3)ncnc2cc1OCc1cn(CCC(=O)NO)nn1 | > 25 | > 25 |
